# Calb biofilm kill: kills Candida albicans biofilms | actives 0.14% (n = 85,000) | inhibition, % at 6 µM | C. albicans biofilm + clotrimazole, Alamar Blue | AID 834;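 active means inhibition above 20%; inactive means inhibition below 20%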;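 further: preformed 24 hr biofilms exposed to compound for 48 hr; 0% = biofilm without compound and 100% = blank killed by clotrimazole plus chlorhexidine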
# PostGolgi yeast: growth inhibition of a yeast mutant, post-Golgi transport screen; actives 0.9% (n = 98,000); AID 739; inhibition, % at 10 µM; post-Golgi transport phenotypic cell assay;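 further: yeast cells grown in 1536-well plates; yeast grown about 18 h at 30C before absorbance read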
# FAK inh: FAK (human) kinase inhibition. AID 727. actives 0.84% (n = 97,000). biochemical FAK kinase activity assay. inhibition, %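 (tested at 7 µM)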. Q05397; in the data active means inhibition above about 19%;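 further: 0% = DMSO and 100% = reference compound high control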
# Pyk2 oligo antag: antagonists of human Pyk2 oligomerization. actives 0.83% (n = 99,000). Q293 cells, Pyk2 FERM NanoBiT luminescence; active compounds read low. z-score (the deposit names both 25 µM and 10 µM). AID 1347419. Q14289;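 active means Z-score of -3 or lower, scaled per plate to the spread of control and sample wells; inactive means z-score above -3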;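 further: negative z-score means lost luminescence so less FERM oligomerization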
# Ecoli tolC: growth inhibitors of E. coli BW25113 tolC mutant; OD615; growth inhibition, % at 10 µM (by protocol); actives 2.2% (n = 65,000);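 active means growth inhibition at or above a cutoff equal to the mean over every tested compound plus 3 SD, cut at about 60% in these data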;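 further: growth measured after 20 h incubation at 37 °C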
#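 Test system: E. coli BW25113 ΔtolC::kan bacteria | Medium: Kanamycin-containing LB broth (50 µg/mL) | Dosing: One dose of 10 µM final | Times: 20 h incubation with compound, 37 °C | Detection: Optical density read at 615 nm | Read-out basis: Percent growth inhibition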
# PostGolgi ctrl: yeast control strain growth, post-Golgi counter-screen. efflux-deficient yeast background strain, growth absorbance A615, 16 h. inhibition, % at 10 µM. actives 5% (n = 98,000)
# Starred values were filed as active, the others as inactive; x = no result shown. Sampled rows, rich in hits. Any-hit rate of the full collection: about 6.9%. Unless noted, no stated cut-off is given here; in the data, active means inhibition above about 30%; inactive means the rest.
SMILES,Calb biofilm kill,PostGolgi yeast,FAK inh,Pyk2 oligo antag,Ecoli tolC,PostGolgi ctrl
COc1cnc(-c2ccccn2)nc1Sc1ccc(Cl)cc1,x,3,3,-0.22,x,35*
Nc1ccccc1-c1nnc(SCc2ccccc2Cl)[nH]c1=O,1,-7,-4,-1.6,x,37*
O=C(CSc1ccc(Cl)cc1)N1CCC(c2nc3ccccc3s2)CC1,x,3,-4,0.04,x,41*
COCc1nnc(NC(=O)CCCOc2ccccc2OC)s1,2,6,6,0.38,-11,-5
Cc1ccc(C(=O)Nc2cccc(C(=O)O)c2)cc1,5,-2,-1,x,x,4
CC1CCCCN1c1cc(C#N)c(C#N)cc1[N+](=O)[O-] (centres undefined),x,-1,1,-0.85,x,43*
Cc1nc2c3ccccc3nc(SCC(=O)c3ccc(Cl)cc3)n2n1,x,x,x,-0.02,x,x
CCn1c(SCC(=O)NCc2cccs2)nc2c1c(=O)n(C)c(=O)n2C,-4,-1,x,0.3,-22,0
N#Cc1c(NCCCO)nc(NCc2ccccc2)c2c1CCN(Cc1ccccc1)C2,6,0,2,-0.24,x,20
O=C(NC(=S)NNC(=O)c1ccccc1[N+](=O)[O-])c1ccccc1,9,x,0,0.95,x,x
CC1CCN(C(=O)c2cc(-c3ccccc3O)on2)CC1,-1,-10,3,x,-1,35*
CCCN(Cc1cc2ccc(C)cc2[nH]c1=O)C(=O)c1cccnc1,3,7,-9,-0.29,-8,9
CN1CCc2c(C#N)c(N3CCCCC3)nc(NCc3ccccc3)c2C1,3,27,5,-0.81,7,48*
CCn1c(Sc2nc(C)nc3scc(-c4cccs4)c23)n[nH]c1=O,6,104*,10,0.17,30,102*
Cc1ccccc1NC(=O)C1CCCN1S(=O)(=O)c1cccc2cccnc12 (centres undefined),12,-6,-10,x,3,15
C=CCn1c(-c2cccnc2Cl)nc2cc(Cl)c(Cl)cc21,x,-3,-3,-3.3*,x,36*
Cc1cccc(C)c1OCC(=O)N=Nc1c(O)[nH]c2ccc(Br)cc12,5,1,0,-0.74,x,38*
Cc1ccc2[nH]c3c(c2c1)CCc1cn[nH]c1-3,7,-3,15,-0.29,100*,63*
CCN1CCN(c2nc3sc4c(c3c3ncnn23)CC(C)CC4)CC1 (centres undefined),1,0,-5,0.75,20,5
Oc1ccccc1-c1nc(N2CCCC2)c2ccccc2n1,5,0,-1,0.06,x,22
COc1ccccc1CN(Cc1nc2ccccc2c(=O)[nH]1)S(=O)(=O)c1ccc2ccccc2c1,0,x,4,-3*,x,x
Cc1nc2cc(-c3ccc(Cl)cc3)nn2c(C)c1CCC(=O)NCc1ccco1,6,14,-3,x,x,32*
COc1ccc(-n2c(Cc3cccn3C)nnc2SCC(=O)Nc2ccccc2OC)cc1,9,4,x,x,15,4
O=C(Nc1ccc(CN2CCOCC2)cc1)c1cc2ccccc2o1,5,38*,8,0.35,-1,23
CCN1C(=O)CC(N2CCC(Nc3ccc(OC)cc3)CC2)C1=O (centres undefined),4,-5,8,0.05,-4,-1
SMILES,Calb biofilm kill,PostGolgi yeast,FAK inh,Pyk2 oligo antag,Ecoli tolC,PostGolgi ctrl
Cc1ccccc1-c1nn2c(-c3ccccc3)nnc2s1,6,5,x,-0.42,19,41*
Cc1ccc(NC(=O)CN2CCC(C(=O)c3ccc(F)cc3)CC2)cc1,7,x,-1,1.1,x,x
O=C(CN1CCN(c2ccc(Cl)cc2)CC1)Nc1cccc(F)c1,6,9,1,1.7,51,30*
Cc1nn(C)cc1/C=C/C(=O)c1cccs1,3,x,0,0.57,x,x
CSC1=C(C#N)C(c2ccc3c(c2)OCO3)C2=C(CCCC2=O)N1 (centres undefined),-2,x,-2,-1.9,x,x
COc1ccc(OC)c(-c2nnc(NC(=O)C(C)Sc3nncn3C)s2)c1 (centres undefined),23*,0,5,x,13,6
CCSc1nnc(NC(=O)CSc2ncccn2)s1,7,-2,1,0.16,6,-4
Cc1nn(-c2ccccc2)c(C)c1/C=N/NC(=O)c1cc(-c2ccc(Br)s2)[nH]n1,x,6,1,0.06,x,64*
O=[N+]([O-])c1ccc(Oc2cccc(Br)c2)c2ccncc12,2,8,4,-1.3,x,79*
COC(=O)c1c(NC(=O)c2ccc(Br)s2)sc2c1CCC2,5,5,-2,0.55,-1,15
CCN(Cc1ccccc1)S(=O)(=O)c1ccc(C(=O)Nc2nnc(C3CC3)o2)cc1,12,14,x,x,19,3
O=C(Nc1ccc(N2CCOCC2)cc1N1CCOCC1)c1ccco1,10,-7,16,-0.35,-6,44*
COc1ccc(CC(=O)NC(=S)Nc2ccc(S(=O)(=O)NC(C)(C)C)cc2)cc1,x,3,-3,-0.03,x,38*
CCc1cc2c(=O)c(-c3nc4ccccc4[nH]3)coc2cc1OC(=O)N1CCOCC1,x,31*,4,-2.6,-3,3
COc1ccc(CNS(=O)(=O)c2ccc(C3CNC(=O)C3)cc2)cc1 (centres undefined),1,-2,-1,1.4,2,26
COC(=O)c1ccccc1S(=O)(=O)N(CCCN1CCOCC1)Cc1cccs1,9,-2,0,0.42,-6,-2
O=c1c2c3c(sc2nc2n1CCCCC2)CCCC3,9,-14,x,-0.69,23,31*
CCOC(=O)C1CCCN(C(=O)c2c(-c3ccccc3Cl)noc2C)C1 (centres undefined),8,-1,-4,0.36,-9,-1
COc1ccc(-n2c3c(c(=O)[nH]c2=O)C(C(F)(F)F)(C(F)(F)F)N=C(CC(C)C)N3)cc1,x,-2,-17,-2.5,x,12
COc1ccccc1-n1c(=S)sc2c(=O)n(Cc3ccco3)c(SC)nc21,-4,0,x,-2.8,23,45*
O=C1CSC(c2cn(-c3ccccc3)nc2-c2cc3ccccc3oc2=O)N1Cc1cccnc1 (centres undefined),-1,19,-1,-0.94,x,-12
O=C(CCN1C(=O)c2ccccc2C1=O)Nc1ccc(S(=O)(=O)N2CCOCC2)cc1,2,6,1,0.63,12,3
CCOC(=O)C1=C(C)OC(N)=C(C#N)C1C1CCCCC1 (centres undefined),8,11,x,-1.9,5,11
O=C(O)c1cccc(NC(=O)c2ccc3c(c2)C(=O)N(CC2CCCO2)C3=O)c1 (centres undefined),4,3,0,-0.21,x,8
CC(=O)NCCC(=O)Nc1ccc(F)cc1C,10,-2,0,0.06,x,31*
COc1ccc(N(CC(=O)NCc2cccs2)S(=O)(=O)c2cccnc2)cc1,-11,-7,-3,x,-4,30*
FC(F)(F)c1nnc(-c2ccccc2)nc1N1CCOCC1,x,8,0,0.12,x,1
CCn1cc(C(=O)O)c(=O)c2cc(F)c(N3CCNCC3)cc21,22*,x,x,x,1,x

# Source: PubChem
